Measurements: ChEMBL document CHEMBL5715950, “Characterization of molecular and cellular functions of the cyclin-dependent kinase CDK9 using a novel specific inhibitor” (Br J Pharmacol, 2014)
Active and inactive are the calls of the source. The calls are words filed in the database; no cut-off is given here.

What was measured:
HeLa = experiment: Inhibition of RNA synthesis in human HeLa cells stably transfected with luciferase reporter gene at 0.04 to 2 uM incubated for 30 mins followed by doxycycline addition and measured after 60 mins by RT-qPCR analysis; format: functional, cell-based; conditions: dose 0.04-2 µM, time 90.0 min
In short: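 Stably transfected HeLa cells carrying a tetracycline-inducible luciferase reporter: inhibitor or DMSO for 30 min, then 1 μg/mL doxycycline for 60 min. De novo reporter transcripts measured by RT-qPCR.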

THP-1 = experiment: Induction of apoptosis in human THP-1 cells at > 2 uM incubated for 24 hrs by Annexin V-FITC/PI staining based flow cytometric analysis; format: functional, cell-based
In short: (§1)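 Cells grown at 37°C, 5% CO2 (A549, HeLa, MCF7 in DMEM high glucose; HCT116 in McCoy's 5A; THP1 and primary AML M4 apheresis blasts in RPMI1640), exposed to inhibitor or DMSO for 24 h. Apoptotic fraction by flow cytometry after annexin V-fluorescein/propidium iodide double staining. Means ± SD of three biological replicates; AML blasts from one patient, three technical replicates. Student's t-test versus DMSO/untreated.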

A549 = experiment: Induction of apoptosis in human A549 cells at 10 uM incubated for 24 hrs by Annexin V-FITC/PI staining based flow cytometric analysis; format: functional, cell-based; in short: as §1
[1] = target: Cyclin-dependent kinase 9 (Homo sapiens) (UniProt P50750); experiment: Inhibition of CDK9 in human A549 cells assessed as downregulation of MYC mRNA expression at 1 to 10 uM incubated for 90 mins by RT-qPCR analysis relative to control; format: cell-based; conditions: dose 1-10 µM
Sequence of Cyclin-dependent kinase 9 (Homo sapiens) (P50750 whole entry): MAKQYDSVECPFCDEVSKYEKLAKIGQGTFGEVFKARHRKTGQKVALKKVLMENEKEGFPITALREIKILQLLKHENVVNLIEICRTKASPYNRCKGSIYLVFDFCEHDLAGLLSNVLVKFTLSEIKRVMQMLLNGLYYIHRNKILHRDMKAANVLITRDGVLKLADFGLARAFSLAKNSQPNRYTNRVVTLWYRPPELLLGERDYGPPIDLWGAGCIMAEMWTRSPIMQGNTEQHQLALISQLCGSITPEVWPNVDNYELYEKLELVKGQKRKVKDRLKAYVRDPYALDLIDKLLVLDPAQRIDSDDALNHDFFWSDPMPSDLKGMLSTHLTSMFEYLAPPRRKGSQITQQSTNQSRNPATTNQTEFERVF

[2] = target: Cyclin-dependent kinase 9 (Homo sapiens) (UniProt P50750); experiment: Inhibition of CDK9 in human HeLa cells assessed as upregulation of serine 7 phosphorylation at 10 uM incubated for 1 hr by chromatin immunoprecipitation assay; format: cell-based
[3] = target: Mitogen-activated protein kinase kinase kinase kinase 4 (Homo sapiens, UniProt O95819); experiment: Inhibition of MAP4K4 (unknown origin) incubated for 120 mins in presence of 33P-ATP by radiometric kinase assay
Sequence of Mitogen-activated protein kinase kinase kinase kinase 4 (O95819 whole entry): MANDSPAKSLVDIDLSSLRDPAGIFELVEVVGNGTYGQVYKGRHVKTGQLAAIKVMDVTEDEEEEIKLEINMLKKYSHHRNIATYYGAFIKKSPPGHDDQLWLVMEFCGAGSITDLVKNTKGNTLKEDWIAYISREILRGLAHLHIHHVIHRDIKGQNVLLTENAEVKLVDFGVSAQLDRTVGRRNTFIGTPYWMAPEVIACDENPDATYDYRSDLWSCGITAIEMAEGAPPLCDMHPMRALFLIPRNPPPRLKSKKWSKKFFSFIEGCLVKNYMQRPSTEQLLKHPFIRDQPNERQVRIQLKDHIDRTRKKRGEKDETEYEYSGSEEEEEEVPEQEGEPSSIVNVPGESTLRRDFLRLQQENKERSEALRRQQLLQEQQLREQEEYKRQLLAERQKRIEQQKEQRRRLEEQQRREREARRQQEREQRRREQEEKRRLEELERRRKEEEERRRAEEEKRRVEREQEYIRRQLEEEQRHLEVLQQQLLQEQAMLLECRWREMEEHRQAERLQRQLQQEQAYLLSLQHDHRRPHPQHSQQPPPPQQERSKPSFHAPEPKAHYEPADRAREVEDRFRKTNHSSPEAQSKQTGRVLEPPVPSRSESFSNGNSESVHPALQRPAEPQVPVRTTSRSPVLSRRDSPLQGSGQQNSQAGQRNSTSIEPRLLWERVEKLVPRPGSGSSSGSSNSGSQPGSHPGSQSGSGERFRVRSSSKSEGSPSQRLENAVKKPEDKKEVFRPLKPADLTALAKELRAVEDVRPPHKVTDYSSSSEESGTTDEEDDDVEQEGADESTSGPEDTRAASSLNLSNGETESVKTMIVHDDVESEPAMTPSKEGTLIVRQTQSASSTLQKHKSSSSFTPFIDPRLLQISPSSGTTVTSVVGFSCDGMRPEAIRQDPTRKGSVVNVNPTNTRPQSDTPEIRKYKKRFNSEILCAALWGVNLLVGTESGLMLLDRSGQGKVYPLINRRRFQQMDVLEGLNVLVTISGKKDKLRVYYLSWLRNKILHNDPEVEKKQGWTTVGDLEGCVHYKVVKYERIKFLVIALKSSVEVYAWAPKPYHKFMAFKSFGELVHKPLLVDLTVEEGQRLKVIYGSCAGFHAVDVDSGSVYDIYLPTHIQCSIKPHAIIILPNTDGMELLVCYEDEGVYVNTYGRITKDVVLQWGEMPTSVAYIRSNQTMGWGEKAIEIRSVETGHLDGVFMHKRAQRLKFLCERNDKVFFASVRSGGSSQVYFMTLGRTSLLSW

[4] = Selectivity ratio of IC50 for inhibition of CDK9/Cyclin T1 (unknown origin) to IC50 for inhibition of CDK6/Cyclin D3 (unknown origin)
p53HCT116 = experiment: Induction of apoptosis in human p53HCT116 cells at 10 uM incubated for 24 hrs by Annexin V-FITC/PI staining based flow cytometric analysis; format: functional, cell-based; in short: as §1
[5] = Selectivity ratio of IC50 for inhibition of CDK9/Cyclin T1 (unknown origin) to IC50 for inhibition of CDK4/Cyclin D1 (unknown origin)
[6] = target: Cyclin-dependent kinase 9 (Mus musculus) (UniProt Q99J95); experiment: Inhibition of CDK9 in mouse Embryonic stem cell assessed as downregulation of MYC mRNA expression at 2.5 to 40 uM incubated for 90 mins by RT-qPCR analysis relative to control; format: cell-based; conditions: dose 2.5-40 µM
Sequence of Cyclin-dependent kinase 9 (Mus musculus) (Q99J95 whole entry): as the sequence (P50750 whole entry) above, with S17T, R37K, K40Q, N258K, Y262F counted along it

[7] = Induction of apoptosis in human Acute myeloid leukemic cell at 10 uM incubated for 24 hrs by Annexin V-FITC/PI staining based flow cytometric analysis relative to control; format: functional, Leukemia cell; in short: as §1
[8] = target: Cyclin-dependent kinase 9 (Homo sapiens) (UniProt P50750); experiment: Inhibition of CDK9 in human A549 cells assessed as downregulation of GAPDH mRNA expression at 1 to 10 uM incubated for 90 mins by RT-qPCR analysis relative to control; format: cell-based; conditions: dose 1-10 µM
Leukemia cell = experiment: Induction of apoptosis in human Acute myeloid leukemic cell at > 2 uM incubated for 24 hrs by Annexin V-FITC/PI staining based flow cytometric analysis; format: functional; in short: as §1
[9] = target: Cyclin-dependent kinase 9 (Homo sapiens) (UniProt P50750); experiment: Inhibition of CDK9 in human A549 cells assessed as downregulation of MYC mRNA expression at 2 to 6 uM incubated for 90 mins by RT-qPCR analysis relative to control; format: cell-based; conditions: dose 2-6 µM
[10] = target: Cyclin-dependent kinase 9 (Homo sapiens) (UniProt P50750); experiment: Inhibition of CDK9 in human A549 cells assessed as downregulation of RPL3 mRNA expression at 1 to 10 uM incubated for 90 mins by RT-qPCR analysis relative to control; format: cell-based; conditions: dose 1-10 µM

With COc1ccccc1-c1cc(Nc2cccc(NS(C)(=O)=O)c2)ncn1 the inhibition (HeLa) was “Active”, the Activity (THP-1) was “Active” and the Activity (A549) was “Active”. The inhibition [1] was 50%, the inhibition [2] was “Active” and the IC50 [3] was 820 nM. The Ratio IC50 [4] was over 227, the Activity (p53HCT116) was “Active” and the Ratio IC50 [5] was 210. The inhibition [6] was “Active”, the Activity [7] was over 60% and the inhibition [8] was 50%. The Activity (Leukemia cell) was “Active”, the inhibition [9] was 50% and the inhibition [10] was 50%.
